Laboratory results: ChEMBL document CHEMBL5108087, “Synthesis and biological evaluation of paeoveitol D derivatives as new melatonin receptor agonists with antidepressant activities” (RSC Med Chem, 2022)
Activity calls are given as the source filed them. No cut-off for these calls is given here.

Tests used:
Mus musculus [1] = experiment: Antidepressant activity in kunming mouse assessed as decrease in DOPAC level in hypothalamus at 160 mg/kg, po measured after 14 days by HPLC-ECD analysis; format: functional, organism-based; settings: time 14.0 day
Method in brief: (§1)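 Male Kunming mice dosed orally with vehicle or 160 mg kg−1 for 14 days, then killed by cervical dislocation. Brain regions dissected on ice, homogenized in 0.2 M perchloric acid with 0.1 mM EDTA and spun at 4 °C for 20 min. Supernatant analysed by HPLC-ECD at +0.50 V, mobile phase pH 3.0. Amounts given in ng g−1 as mean ± SEM, n = 12.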

[2] = Subacute toxicity in Kunming mouse assessed as effect on spleen structure at 240 mg/kg, po administered for 14 days; format: organism-based; settings: in vivo, 336 h, time 14 day
Method in brief: (§2)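 Subacute oral study following OECD 425. Animals randomised into two groups of six. Vehicle control received 0.5% CMC-Na orally for 14 consecutive days; the treated group received 240 mg kg−1 body weight orally for 14 consecutive days.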

Mus musculus [3] = experiment: Antidepressant activity in kunming mouse assessed as increase in 5-HT level in frontal cortex at 160 mg/kg, po measured after 14 days by HPLC-ECD analysis; format: functional, organism-based; settings: time 14.0 day; method in brief: as §1
Mus musculus [4] = experiment: Antidepressant activity in kunming mouse assessed as increase in dopamine level in striatum at 160 mg/kg, po measured after 14 days by HPLC-ECD analysis; format: functional, organism-based; settings: time 14.0 day; method in brief: as §1
[5] = target: T1, Melatonin receptor type 1B (Homo sapiens, UniProt P49286); experiment: Agonist activity at human MT2 receptor expressed in HEK293 cells by Fluo-8 based calcium assay; format: functional, cell-based
T1 sequence (P49286 whole entry): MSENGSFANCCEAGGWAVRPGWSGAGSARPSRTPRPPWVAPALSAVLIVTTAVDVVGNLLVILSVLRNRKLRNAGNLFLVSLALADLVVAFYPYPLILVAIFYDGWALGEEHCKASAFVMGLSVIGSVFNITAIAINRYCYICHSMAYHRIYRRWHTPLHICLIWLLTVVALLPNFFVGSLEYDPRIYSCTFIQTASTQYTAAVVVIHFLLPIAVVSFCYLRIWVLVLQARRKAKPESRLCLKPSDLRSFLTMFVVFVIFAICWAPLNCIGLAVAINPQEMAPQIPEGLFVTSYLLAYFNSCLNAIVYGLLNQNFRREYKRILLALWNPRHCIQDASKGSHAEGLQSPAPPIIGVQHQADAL

[6] = Subacute toxicity in Kunming mouse assessed as effect on liver structure at 240 mg/kg, po administered for 14 days; format: organism-based; settings: in vivo, 336 h, time 14 day; method in brief: as §2
[7] = target: Melatonin receptor type 1A (Homo sapiens, UniProt P48039); experiment: Agonist activity at human MT1 receptor expressed in HEK293 cells by Fluo-8 based calcium assay; format: functional, cell-based
Sequence of Melatonin receptor type 1A (P48039 whole entry, the tested form may be a part): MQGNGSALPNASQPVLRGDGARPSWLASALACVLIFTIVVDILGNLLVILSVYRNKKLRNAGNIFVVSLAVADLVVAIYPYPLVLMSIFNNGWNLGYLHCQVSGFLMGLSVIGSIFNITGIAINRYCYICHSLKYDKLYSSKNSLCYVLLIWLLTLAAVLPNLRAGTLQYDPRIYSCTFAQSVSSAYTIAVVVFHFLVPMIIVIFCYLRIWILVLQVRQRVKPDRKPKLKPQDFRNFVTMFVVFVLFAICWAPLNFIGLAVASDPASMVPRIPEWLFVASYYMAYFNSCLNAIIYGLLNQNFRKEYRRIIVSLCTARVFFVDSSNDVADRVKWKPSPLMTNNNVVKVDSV

Mus musculus [8] = experiment: Antidepressant activity in kunming mouse assessed as decrease in 5-HIAA level in frontal cortex at 160 mg/kg, po measured after 14 days by HPLC-ECD analysis; format: functional, organism-based; settings: time 14.0 day; method in brief: as §1
Mus musculus [9] = experiment: Antidepressant activity in kunming mouse assessed as decrease in 5-HIAA level in striatum at 160 mg/kg, po measured after 14 days by HPLC-ECD analysis; format: functional, organism-based; settings: time 14.0 day; method in brief: as §1
[10] = target: T1, Melatonin receptor type 1B; experiment: (§3) Agonist activity at human MT2 receptor transfected in HEK293T cells co-transfected with tet-inducible luciferase reporter plasmid, pCDNA3.1(+)-CMV-betaArrestin2-tev plasmid and TANGO plasmid assessed as relative luminescence unit incubated for 24 hrs by TANGO-GPCR assay based luminescence plate reader analysis; format: functional, cell-based
[11] = Cmax in Kunming mouse at 80 mg/kg, po administered as single dose and measured upto 24 hrs; format: ADME, organism-based; set-up: time < 24 hrs, dose 80 mg/kg, route po; settings: in vivo
Mus musculus [12] = experiment: Antidepressant activity in kunming mouse assessed as decrease in DOPAC level in frontal cortex at 160 mg/kg, po measured after 14 days by HPLC-ECD analysis; format: functional, organism-based; settings: time 14.0 day; method in brief: as §1
Mus musculus [13] = experiment: Antidepressant activity in kunming mouse assessed as decrease in 5-HIAA level in hippocampus at 160 mg/kg, po measured after 14 days by HPLC-ECD analysis; format: functional, organism-based; settings: time 14.0 day; method in brief: as §1
[14] = Subacute toxicity in Kunming mouse assessed as effect on kidney structure at 240 mg/kg, po administered for 14 days; format: organism-based; settings: in vivo, 336 h, time 14 day; method in brief: as §2
Mus musculus [15] = experiment: Antidepressant activity in kunming mouse assessed as decrease in DOPAC level in hippocampus at 160 mg/kg, po measured after 14 days by HPLC-ECD analysis; format: functional, organism-based; settings: time 14.0 day; method in brief: as §1
Mus musculus [16] = experiment: Antidepressant activity in kunming mouse assessed as increase in 5-HT level in striatum at 160 mg/kg, po measured after 14 days by HPLC-ECD analysis; format: functional, organism-based; settings: time 14.0 day; method in brief: as §1
[17] = AUC (0 to infinity) in Kunming mouse at 80 mg/kg, po administered as single dose and measured upto 24 hrs; format: ADME, organism-based; set-up: time < 24 hrs, dose 80 mg/kg, route po; settings: in vivo
HEK293T [18] = experiment: as §3, with “MT1 Q181A mutant” for “MT2”, “shift in concentration response curve” for “relative luminescence unit”, “analysis relative to agomelatine” for “analysis”; format: cell-based; settings: filed as agonist
Method in brief: (§4)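 293T cells transiently transfected with tet-inducible luciferase reporter, pCDNA3.1(+)-CMV-bArrestin2-tev and TANGO receptor plasmids (wild-type or point mutant). Next day plated at 20 000 cells/well on poly-L-lysine; drug added day 3. Day 4, Bright-Glo added, 20 min, then luminescence read. Concentration–response curves fitted; data mean ± SD.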

[19] = Half-life in Kunming mouse at 80 mg/kg, po administered as single dose and measured upto 24 hrs; format: ADME, organism-based; settings: in vivo
[20] = Clearance in Kunming mouse at 80 mg/kg, po administered as single dose and measured upto 24 hrs; format: ADME, organism-based; settings: in vivo
Mus musculus [21] = experiment: Antidepressant activity in Kunming mouse assessed as decrease in immobility time at 80 mg/kg, po administered two times at 1 hrs and 24 hrs and measured at last 4 mins of 6 mins test by forced swim test relative to fluoxetine; format: functional; set-up: scale not given: the % may be the effect or the level left; settings: time 1444 min, 24.07 h
Method in brief: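 Male Kunming mice, 15–18 g, housed six per cage at 22 ± 1 °C on a 12 h light/dark cycle. Oral dosing 24 h and 1 h before the test. Each mouse placed in a cylinder (25 cm high, 15 cm diameter) holding 10 cm of water at 25 ± 1 °C and made to swim 6 min; immobility over the last 4 min scored by video tracking.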

HEK293T [22] = experiment: as §3, with “MT1 N162A mutant” for “MT2”, “shift in concentration response curve” for “relative luminescence unit”, “analysis relative to agomelatine” for “analysis”; format: cell-based; settings: filed as agonist; method in brief: as §4
[23] = Subacute toxicity in Kunming mouse assessed as effect on lung structure at 240 mg/kg, po administered for 14 days; format: organism-based; settings: in vivo, 336 h, time 14 day; method in brief: as §2

COc1cc2c(CN3CCN(C)CC3)coc2cc1C
Activity (Mus musculus [1]): Active | Activity [2]: Non-Toxic | Activity (Mus musculus [3]): Active | Activity (Mus musculus [4]): Active | EC50 [5]: 260 µM | Activity [6]: Non-Toxic | EC50 [7]: 330 µM | Activity (Mus musculus [8]): Active | Activity (Mus musculus [9]): Active | EC50 [10]: 299 µM | Cmax [11]: 1340 ng/mL | Activity (Mus musculus [12]): Active | Activity (Mus musculus [13]): Active | Activity [14]: Non-Toxic | Activity (Mus musculus [15]): Active | Activity (Mus musculus [16]): Active | AUC [17]: 5620 ng·h/mL | Activity (HEK293T [18]): Active | half-life [19]: 5.47 h | CL/F [20]: 237 mL/min | Activity (Mus musculus [21]): 26% | Activity (HEK293T [22]): Active | Activity [23]: Non-Toxic
